# Assay results taken from ChEMBL document CHEMBL1135128, “Structure-Activity studies for a novel series of tricyclic dihydropyrimidines as K(ATP) channel openers (KCOs)” (Bioorg Med Chem Lett, 2002).
# Target: Sulfonylurea receptors; K-ATP channels
# Experiment: Potassium channel opening activity determined in cultured guinea pig urinary bladder cells
# Assay type: functional, cell-based, Cavia porcellus
# Summary of the method: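 Membrane potential change read as DiBAC dye fluorescence in a 96-well cell-based kinetic FLIPR assay. Fluorescence changes were compared with the response to the KCO P1075, and each compound's maximal response was expressed as % of the P1075 response.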
row,SMILES,EC50 [nM]
1,N#Cc1cccc(C2C3=C(CCCC3=O)NC3=C2C(=O)CCC3)c1,3800
2,OC1=C2C(=Nc3ccnn3C2c2cccc(Cl)c2)CCC1 (configuration not stated),1100
3,Cc1cccc(C2C3=C(O)CCCC3=Nc3ccnn32)c1 (configuration not stated),> 10000
4,OC1=C2C(=Nc3ccnn3C2c2ccc(F)cc2)CCC1 (configuration not stated),7800
5,OC1=C2C(=Nc3ncnn3C2c2ccc(F)c(Br)c2)CCC1 (configuration not stated),> 10000
6,O=[N+]([O-])c1cc(C2C3=C(O)CCCC3=Nc3ccnn32)ccc1Cl (configuration not stated),310
7,CC(C)(C)c1cc2n(n1)C(c1ccc(F)c(Br)c1)C1=C(O)CCCC1=N2 (configuration not stated),12000
8,O=C1CSCC2Nc3ccnn3C(c3ccc(F)c(Br)c3)C12 (configuration not stated),40
9,OC1=C2C(=Nc3ccnn3C2c2ccc(F)c(Br)c2)CCC1 (configuration not stated),30
10,O=S1(=O)CCCC2Nc3ccnn3C(c3ccc(F)c(Br)c3)C21 (configuration not stated),910
11,OC1=C2C(=Nc3ccnn3C2c2ccc(Cl)c(Cl)c2)CCC1 (configuration not stated),130

# Continued, values first:
row,EC50 [nM],SMILES
1,12000,OC1=C2C(=Nc3c(-c4ccco4)cnn3C2c2ccc(Cl)c(Cl)c2)CCC1 (configuration not stated)
2,290,OC1=C2C(=Nc3ccnn3C2c2ccc(F)c(C(F)(F)F)c2)CCC1 (configuration not stated)
3,187,OC1=C2C(=Nc3ccnn3C2c2ccc(Cl)c(C(F)(F)F)c2)CCC1 (configuration not stated)
4,> 10000,OC1=C2C(=Nc3nnnn3C2c2ccc(F)c(Br)c2)CCC1 (configuration not stated)
5,> 10000,OC1=C2C(=Nc3n[nH]cc3C2c2ccc(F)c(Br)c2)CCC1 (configuration not stated)
6,3200,OC1=C2C(=Nc3c(-c4cccc(F)c4)cnn3C2c2ccc(Cl)c(Cl)c2)CCC1 (configuration not stated)
7,30,OC1=C2C(=Nc3ccnn3C2c2ccc(Br)c(F)c2)CCC1 (configuration not stated)
8,9700,CC1(C)CC(=O)C2C(C1)Nc1ccnn1C2c1ccc(F)c(Br)c1 (configuration not stated)
9,35,CC1(C)CCC2Nc3ccnn3C(c3ccc(F)c(Br)c3)C2C1=O (configuration not stated)
10,1700,OC1=C2C(=Nc3ccnn3C2c2cccc(OC(F)(F)F)c2)CCC1 (configuration not stated)
11,256,OC1=C2C(=Nc3ccnn3C2c2ccc(F)c(Cl)c2)CCC1 (configuration not stated)
12,2860,N#Cc1cccc(C2C3=C(O)CCCC3=Nc3ccnn32)c1 (configuration not stated)
13,394,OC1=C2C(=Nc3c(Br)cnn3C2c2ccc(F)c(Br)c2)CCC1 (configuration not stated)
14,550,OC1=C2C(=Nc3ccnn3C2c2cccc(Br)c2)CCC1 (configuration not stated)

# Target: not listed separately
# Experiment: PEC50 for functional potassium channel opening activity in isolated bladder strips
row,EC50 [nM],SMILES
1,339,OC1=C2C(=Nc3ccnn3C2c2ccc(F)c(Br)c2)CCC1 (configuration not stated)
2,1000,CC1(C)CCC2Nc3ccnn3C(c3ccc(F)c(Br)c3)C2C1=O (configuration not stated)
